Laboratory results from ChEMBL document CHEMBL1122104, “Ring contraction of oleandrose on the macrolide antibiotic oleandomycin with [(Methoxycarbonyl)sulfamoyl]triethylammonium hydroxide inner salt” (1982).

What was measured:
[1] = tested on: Staphylococcus aureus; experiment: In vitro antibacterial activity against Staphylococcus aureus (01A005), and minimum inhibitory concentration was determined; format: functional
Method in brief: (§1)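 Broth dilution MIC determination, done per a previously described procedure. Each value is the mean of two determinations.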

[2] = tested on: Streptococcus pyogenes; experiment: In vitro antibacterial activity against Streptococcus pyogenes (02C203), and minimum inhibitory concentration was determined; format: functional; method in brief: as §1
[3] = tested on: Bacillus subtilis; experiment: In vitro antibacterial activity against Bacillis subtilis (06A001), and minimum inhibitory concentration was determined; format: functional; method in brief: as §1
[4] = tested on: Enterococcus faecalis; experiment: In vitro antibacterial activity against Streptococcus faecalis (02A006), and minimum inhibitory concentration was determined; format: functional; method in brief: as §1
[5] = tested on: Staphylococcus aureus; experiment: In vitro for antibacterial activity against Staphylococcus aureus (01A111), and minimum inhibitory concentration was determined; format: functional; method in brief: as §1
[6] = tested on: Escherichia coli; experiment: In vitro antibacterial activity against Escherichia coli (51A470), and minimum inhibitory concentration was determined; format: functional; method in brief: as §1
[7] = tested on: Neisseria sicca; experiment: In vitro antibacterial activity against Neisseria sicca (66C000), and minimum inhibitory concentration was determined
[8] = tested on: Streptococcus pneumoniae; experiment: In vitro antibacterial activity against Streptococcus pneumoniae (02J012), and minimum inhibitory concentration was determined; format: functional; method in brief: as §1
[9] = tested on: Staphylococcus aureus; experiment: In vitro antibacterial activity against Staphylococcus aureus (01A052), and minimum inhibitory concentration was determined; format: functional; method in brief: as §1
[10] = tested on: Pasteurella multocida; experiment: In vitro antibacterial activity against Pasteurella multocida (59A0001), and minimum inhibitory concentration was determined; format: functional; method in brief: as §1
[11] = tested on: Staphylococcus aureus; experiment: In vitro for antibacterial activity against Staphylococcus aureus (01A400), and minimum inhibitory concentration was determined; format: functional; method in brief: as §1
[12] = tested on: Escherichia coli; experiment: In vitro antibacterial activity against Escherichia coli (51A125), and minimum inhibitory concentration was determined; format: functional; method in brief: as §1
[13] = tested on: Neisseria sicca; experiment: In vitro antibacterial activity against Neisseria sicca (66C000), and minimum inhibitory concentration was determined; format: functional; method in brief: as §1
[14] = tested on: Escherichia coli; experiment: In vitro antibacterial activity against Escherichia coli (51A125), and minimum inhibitory concentration was determined

| SMILES | MIC [1] | MIC [2] | MIC [3] | MIC [4] | MIC [5] | MIC [6] | MIC [7] | MIC [8] | MIC [9] | MIC [10] | MIC [11] | MIC [12] | MIC [13] | MIC [14] |
| --- | --- | --- | --- | --- | --- | --- | --- | --- | --- | --- | --- | --- | --- | --- |
| C=CC1O[C@@H](O[C@@H]2C(C)C(=O)O[C@H](C)[C@H](C)C(OC(C)=O)C(C)C(=O)[C@]3(CO3)C[C@H](C)[C@H](OC3OC(C)CC(N(C)C)[C@H]3O)[C@H]2C)C[C@@H]1OC (some centres undefined) | 3.12 | 0.39 | 1.56 | 12.5 | 0.78 | 50 | 6.25 | <0.01 | 6.25 | 50 | 25 | >800 |  |  |
| COC1CC(O[C@@H]2C(C)C(=O)O[C@H](C)[C@H](C)C(OC(C)=O)C(C)C(=O)[C@]3(CO3)C[C@H](C)[C@H](OC3OC(C)CC(N(C)C)[C@H]3O)[C@H]2C)OC(C)[C@@H]1O (some centres undefined) | 0.39 | 0.1 | 0.78 | 1.56 | 0.78 | 6.25 |  | <0.01 | 0.39 | 6.25 | 1.56 |  | 1.56 | 400 |
